Reference: ChEMBL document CHEMBL1122008, “Lipophilic 5'-(alkyl phosphate) esters of 1-beta-D-arabinofuranosylcytosine and its N4-acyl and 2,2'-anhydro-3'-O-acyl derivatives as potential prodrugs” (1982)

How the values were obtained:
Format in all cases: functional
Mus musculus [1] = assay: Antitumor activity against L1210/ara-C leukemia in mice (Percent increase in life span.) at the dose of 200 mg/kg
In short: (§1)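 Same protocol as the L1210 assay, but with 10^5 kinase-deficient L1210/ara-C cells inoculated ip into male B6D2F1J mice (groups of 5–9) on day 0. Treatment begins day 1, qd×5 or q4d(2,6). %ILS = (T/C − 1)×100 using median survival times of treated and control groups. Body weight recorded days 1 and 7.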

Mus musculus [2] = assay: Antitumor activity against L1210/ara-C leukemia in mice (Average 7-day weight change (%)) at the dose of 250 mg/kg
In short: (§2)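 Male B6D2F1J mice (5–9 per group) were given 10^5 L1210/ara-C cells i.p. on day 0, with treatment from day 1 on qd×5 or q4d(2,6). Vehicles were sterile water, pH 7.4 0.05 M phosphate buffer, or a Tween 80/CMC/benzyl alcohol saline suspension. Weights were taken on days 1 and 7; change is expressed in g/mouse and as a percentage.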

Mus musculus [3] = assay: Antitumor activity against L1210/ara-C leukemia in mice (Percent increase in life span.) at the dose of 500 mg/kg; in short: as §1
Mus musculus [4] = assay: Antitumor activity against L1210/ara-C leukemia in mice (Average 7-day weight change) at the dose of 200 mg/kg; in short: as §2
Mus musculus [5] = assay: Antitumor activity against L1210 leukemia in mice (Average 7-day weight change) at the dose of 100 mg/kg
In short: (§3)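 Male B6D2F1J mice, groups of five to nine, inoculated ip with 10^5 L1210 cells on day 0. Drug treatment started day 1 on qd×5 or q4d(2,6) schedule. Vehicles: ara-C in sterile water; the n-butyl phosphate ester in 0.05 M pH 7.4 potassium phosphate buffer; others as suspensions in 0.4% Tween 80/0.5% low-density CMC/0.9% benzyl alcohol/0.9% saline. Mice weighed days 1 and 7; 7-day weight change given as g/mouse and %.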

Mus musculus [6] = assay: Antitumor activity against L1210 leukemia in mice (Average weight per mouse on day 1.) at the dose of 100 mg/kg
In short: (§4)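 Male B6D2F1J mice (5–9 per group) received 10^5 L1210 cells i.p. on day 0 and drug from day 1, given qd×5 or q4d(2,6). Vehicles were sterile water, 0.05 M potassium phosphate pH 7.4, or 0.4% Tween 80/0.5% CMC/0.9% benzyl alcohol/0.9% saline. Read-out is average body weight per mouse (g) on day 1.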

Mus musculus [7] = assay: Antitumor activity against L1210/ara-C leukemia in mice (Average 7-day weight change) at the dose of 50 mg/kg
In short: (§5)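 Male B6D2F1J mice, groups of 5–9, inoculated ip with 10^5 L1210/ara-C cells on day 0. Dosing began day 1 on a qd×5 or q4d(2,6) schedule. Ara-C was given in sterile water, the n-butyl phosphate ester in 0.05 M pH 7.4 potassium phosphate buffer, and others as suspensions in 0.4% Tween 80/0.5% CMC/0.9% benzyl alcohol/0.9% saline. Mice were weighed on days 1 and 7; 7-day change given in g and %.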

Mus musculus [8] = assay: Antitumor activity against L1210/ara-C leukemia in mice (Average 7-day weight change (%)) at the dose of 100 mg/kg; in short: as §2
Mus musculus [9] = assay: Antitumor activity against L1210/ara-C leukemia in mice (Percent increase in life span.) at the dose of 1000 mg/kg; in short: as §1
Mus musculus [10] = assay: Antitumor activity against L1210/ara-C leukemia in mice (Percent increase in life span.) at the dose of 100 mg/kg; in short: as §1
Mus musculus [11] = assay: Antitumor activity against L1210 leukemia in mice (Average weight per mouse on day 1.) at the dose of 250 mg/kg; in short: as §4
Mus musculus [12] = assay: Antitumor activity against L1210 leukemia in mice (Average 7-day weight change (%)) at the dose of 250 mg/kg; in short: as §3
Mus musculus [13] = assay: Antitumor activity against L1210/ara-C leukemia in mice (Average 7-day weight change) at the dose of 250 mg/kg; in short: as §2
Mus musculus [14] = assay: Antitumor activity against L1210 leukemia in mice (Average weight per mouse on day 1.) at the dose of 200 mg/kg; in short: as §4
Mus musculus [15] = assay: Antitumor activity against L1210 leukemia in mice (Average 7-day weight change (%)) at the dose of 500 mg/kg; in short: as §3
Mus musculus [16] = assay: Antitumor activity against L1210 leukemia in mice (Average 7-day weight change) at the dose of 200 mg/kg; in short: as §3
Mus musculus [17] = assay: Antitumor activity against L1210 leukemia in mice (Average weight per mouse on day 1.) at the dose of 500 mg/kg; in short: as §4
Mus musculus [18] = assay: Antitumor activity against L1210/ara-C leukemia in mice (Average weight per mouse on day 1.) at the dose of 1000 mg/kg; in short: as §5
Mus musculus [19] = assay: Antitumor activity against L1210/ara-C leukemia in mice (Average weight per mouse on day 1.) at the dose of 250 mg/kg; in short: as §5
Mus musculus [20] = assay: Antitumor activity against L1210 leukemia in mice (Average 7-day weight change (%)) at the dose of 1000 mg/kg; in short: as §3
Mus musculus [21] = assay: Antitumor activity against L1210/ara-C leukemia in mice (Percent increase in life span.) at the dose of 50 mg/kg; in short: as §1
Mus musculus [22] = assay: Antitumor activity against L1210 leukemia in mice (Percent increase in life span.) at the dose of 200 mg/kg
In short: (§6)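 Male B6D2F1J mice, groups of 5–9, inoculated ip with 10^5 L1210 cells on day 0. Dosing starts day 1 on a qd×5 or q4d(2,6) schedule. Vehicles are sterile water, pH 7.4 0.05 M potassium phosphate buffer, or 0.4% Tween 80/0.5% CMC/0.9% benzyl alcohol/0.9% saline. %ILS = (T/C − 1)×100 from median survival. Weights taken days 1 and 7.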

Mus musculus [23] = assay: Antitumor activity against L1210 leukemia in mice (Average weight per mouse on day 1.) at the dose of 50 mg/kg; in short: as §4
Mus musculus [24] = assay: Antitumor activity against L1210 leukemia in mice (Average 7-day weight change) at the dose of 250 mg/kg; in short: as §3
Mus musculus [25] = assay: Antitumor activity against L1210 leukemia in mice (Percent increase in life span.) at the dose of 500 mg/kg; in short: as §6
Mus musculus [26] = assay: Antitumor activity against L1210/ara-C leukemia in mice (Average weight per mouse on day 1.) at the dose of 100 mg/kg; in short: as §5
Mus musculus [27] = assay: Antitumor activity against L1210 leukemia in mice (Percent increase in life span.) at the dose of 1000 mg/kg; in short: as §6
Mus musculus [28] = assay: Antitumor activity against L1210/ara-C leukemia in mice (Percent increase in life span.) at the dose of 250 mg/kg; in short: as §1
Mus musculus [29] = assay: Antitumor activity against L1210 leukemia in mice (Average 7-day weight change (%)) at the dose of 50 mg/kg; in short: as §3
Mus musculus [30] = assay: Antitumor activity against L1210 leukemia in mice (Average 7-day weight change) at the dose of 500 mg/kg; in short: as §3
Mus musculus [31] = assay: Antitumor activity against L1210/ara-C leukemia in mice (Average 7-day weight change) at the dose of 500 mg/kg; in short: as §5
Mus musculus [32] = assay: Antitumor activity against L1210 leukemia in mice (Percent increase in life span.) at the dose of 250 mg/kg; in short: as §6

Compound: Nc1ccn([C@@H]2O[C@H](CO)[C@@H](O)[C@@H]2O)c(=O)n1 [CYTARABINE]
- ILS at 200 mg/kg (Mus musculus [1]): -13%
- Weight change (Mus musculus [2]): 20%
- ILS at 500 mg/kg (Mus musculus [3]): 12%
- Weight change (Mus musculus [4]): -3.1 g mouse-1
- Weight change (Mus musculus [5]): -1 g mouse-1
- Average weight (Mus musculus [6]): 22.4 g mouse-1
- Weight change (Mus musculus [7]): 0.8 g mouse-1
- Weight change (Mus musculus [8]): -4%
- ILS at 1000 mg/kg (Mus musculus [9]): 0%
- ILS at 100 mg/kg (Mus musculus [10]): -13%
- Average weight (Mus musculus [11]): 21.4 g mouse-1
- Weight change (Mus musculus [12]): 7%
- Weight change (Mus musculus [13]): 4 g mouse-1
- Average weight (Mus musculus [14]): 22.6 g mouse-1
- Weight change (Mus musculus [15]): 2%
- Weight change (Mus musculus [16]): -1.6 g mouse-1
- Average weight (Mus musculus [17]): 22.6 g mouse-1
- Average weight (Mus musculus [18]): 22 g mouse-1
- Average weight (Mus musculus [19]): 19.4 g mouse-1
- Weight change (Mus musculus [20]): 3%
- ILS at 50 mg/kg (Mus musculus [21]): 0%
- ILS at 200 mg/kg (Mus musculus [22]): 112%
- Average weight (Mus musculus [23]): 24 g mouse-1
- Weight change (Mus musculus [24]): 1.4 g mouse-1
- ILS at 500 mg/kg (Mus musculus [25]): 62%
- Average weight (Mus musculus [26]): 24 g mouse-1
- ILS at 1000 mg/kg (Mus musculus [27]): 87%
- ILS at 250 mg/kg (Mus musculus [28]): 12%
- Weight change (Mus musculus [29]): 0%
- Weight change (Mus musculus [30]): 0.4 g mouse-1
- Weight change (Mus musculus [31]): 3.8 g mouse-1
- ILS at 250 mg/kg (Mus musculus [32]): 62%
